In the library only some 4.3% were active in any assay of this set; here they are far more common.
STAT1 act – increases IFN-gamma driven STAT1 reporter signal; NIH 3T3 STAT1-luciferase reporter, luminescence; 100% = IFN-gamma alone, no compound; activation (% of control), % at 5.5 µM; 200,000 compounds, 2.6% hits;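 active = activation above the screen-wide mean activation plus 3 SD, cut at about 130% in these data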
FLuc stim CS – firefly luciferase counter-screen for stimulation assays; P08659; ATPlite luciferase biochemical, luminescence, 10 min; 0 = ATP-free wells, 1 = DMSO control; activation factor at 10 µM; 200,000 tested, under 10 active; AID 1027;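 active = luciferase activation factor, scaled between plate controls, of at least 2 with compound at 10 µM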
Target sequence (P08659 whole entry, looked up): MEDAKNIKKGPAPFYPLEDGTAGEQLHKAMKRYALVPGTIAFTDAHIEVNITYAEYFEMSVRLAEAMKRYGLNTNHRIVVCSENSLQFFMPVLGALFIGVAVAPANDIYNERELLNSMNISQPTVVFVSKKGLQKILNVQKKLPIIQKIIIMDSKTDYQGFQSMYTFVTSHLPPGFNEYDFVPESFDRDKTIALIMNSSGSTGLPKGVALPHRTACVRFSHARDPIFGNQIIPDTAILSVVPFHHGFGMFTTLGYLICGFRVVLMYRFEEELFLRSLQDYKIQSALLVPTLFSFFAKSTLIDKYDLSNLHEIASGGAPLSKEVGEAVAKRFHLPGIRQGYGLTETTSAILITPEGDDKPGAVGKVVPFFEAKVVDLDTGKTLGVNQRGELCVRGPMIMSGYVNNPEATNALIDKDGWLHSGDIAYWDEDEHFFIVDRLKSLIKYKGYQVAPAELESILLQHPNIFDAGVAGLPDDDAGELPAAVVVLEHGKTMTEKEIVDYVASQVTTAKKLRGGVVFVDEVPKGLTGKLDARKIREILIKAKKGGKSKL
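Assay system: Luciferase/luciferin detection reagent, cell-free biochemical luciferase assay / Also added: ATP substrate / Schedule: 10 min at ambient temperature / Measured by: luminescence measurement of luciferase light output / Benchmarks: low control with PBS replacing ATP, high control enzyme plus ATP without compound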
NF-kB neuron act – raises NF-kB expression in human neuronal cells; NF-kB reporter expression; hits give high values; fold change at 12.5 µM; 190,000 compounds, 1.6% hits; AID 1239; in the data active = fold change above about 3.3
APP 5'UTR act – activates APP 5'UTR luciferase reporter; SH-SY5Y APP 5'UTR luciferase reporter, luminescence; zero percent = DMSO vehicle wells; activation, % at 2 µM; 190,000 compounds, 1% hits; AID 1276;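 active = activation above a set limit, based on mean plus 3 SD of controls, cut at about 140% in these data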
FLuc inhib CS – inhibits firefly luciferase, flagging false hits in luciferase inhibition screens; P08659; ATPLite firefly luciferase biochemical luminescence, 10 min; inhibition, % at 10 µM; 200,000 compounds, 1.5% hits;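 active = inhibition above about 50% when tested at 10 µM, limit read from the data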
Numbers stand for hits; - = inactive; . = no result shown.

SMILES	STAT1 act	FLuc stim CS	NF-kB neuron act	APP 5'UTR act	FLuc inhib CS
C/C(=N\NC(=O)c1cc(C(C)C)[nH]n1)c1ccco1	-	-	-	-	79
CCSc1nc(-c2cccnc2)ccc1C#N	-	-	-	-	-
COc1ccc(-c2cc3ncc(C(C)=O)c(C)n3n2)cc1	135	-	-	141	-
S=c1[nH]nc(C2CCCCC2)n1/N=C/c1ccccn1	-	-	-	-	-
Brc1ccc(/C=N/Nc2ccc3ccccc3n2)cc1	-	-	-	-	-
CCCCCCOC(=O)Sc1nc2ccccc2o1	-	-	4.1	-	-
C=CCc1cccc(C=Nc2cccn3cc(-c4ccccc4)nc23)c1O	132	-	-	-	-
O=C(NN=C1C2CC3CC1CC(Cl)(C3)C2)c1cccs1	-	-	-	141	-
Cc1ccc(/C(N)=N/OC(=O)c2ccco2)cc1	-	-	5.2	162	60
COC(=O)c1cc(NC(=O)Cc2cc(OC)c(OC)c(OC)c2)cc(C(=O)OC)c1	-	-	-	-	-
C(=N\NC(=Nc1ccccc1)c1ccccn1)/c1ccccn1	-	-	-	-	-
Fc1ccc(-n2nnc(-c3cccnc3)n2)cc1	149	-	-	-	-
Cc1ccc(/C=C2\CCC3=C2OC(N)=C(C#N)C3c2ccc(C)cc2)cc1 (stereo unspecified)	-	-	-	-	-
CCc1nc(Nc2ccncc2)c2oc3ccccc3c2n1	-	-	3.6	-	-
CCOC(=O)c1c(C)[nH]c(C(=O)OCC(=O)c2c(N)n(C)c(=O)n(C)c2=O)c1C	-	-	-	-	-
CCOC(=O)c1cc(-c2ccc(F)cc2)n(CCC(=O)NC2CCN(Cc3ccccc3)CC2)c1C	-	-	3.7	-	-
CC(=O)c1cccc(NC(=O)c2ccc3c(Cl)c4c(nc3c2)CCCC4)c1	-	-	-	-	-
CC(=O)NC(=S)Nc1ccc(-c2nc3ccc(C)cc3s2)cc1	-	-	3.7	-	-
CC(=O)c1cnc2c(-c3ccccc3)cnn2c1C	-	-	-	-	-
Cc1ccc(NC(=O)c2ccc3ccccc3n2)nc1	146.6	-	6.16	154.8	73.1
O=c1[nH]c(SCc2cccc(Cl)c2)nc2ccccc12	-	-	-	-	-
CN(C)/C=N/c1ncn(-c2ncc(C(F)(F)F)cc2Cl)n1	133.4	-	-	-	-
CC1=CC(C)=Nc2ccccc2N1	129	-	-	-	-
COc1ccc(-c2nc(-c3ccncc3)no2)cc1OC	132	-	-	-	-
Cc1cc(C(=O)COC(=O)c2cccnc2Cl)c(C)n1CC1CCCO1 (stereo unspecified)	-	-	-	-	96
SMILES	STAT1 act	FLuc stim CS	NF-kB neuron act	APP 5'UTR act	FLuc inhib CS
CCOC(=O)c1cc(-c2ccc(OC)cc2)n(CCC(=O)NC2CCN(Cc3ccccc3)CC2)c1C	-	-	-	-	-
CC(C)CC1c2[nH]c3ccccc3c2CCN1C(=O)c1cnccn1 (stereo unspecified)	146	-	-	-	-
Cn1cccc1/C=C1\SC(=O)N(c2ccc(O)cc2)C1=O	-	-	-	-	-
Cc1ccccc1/C=N/Nc1nc2ccccc2[nH]1	-	-	-	-	-
Cc1oncc1-c1csc(-c2ccccc2)n1	137	-	-	-	-
CN(C)S(=O)(=O)c1cccc(NC(=O)COC(=O)CCOc2ccccc2)c1	-	-	-	-	-
Cc1nn(Cc2ccccc2Cl)c(C)c1NC(=O)CCCn1nc([N+](=O)[O-])c(Cl)c1C	-	-	-	-	-
Cc1csc(SCC(=O)NC(=O)C2CCCCC2)n1	-	-	-	139	-
COc1ccc(C(=O)COC(=O)c2ccco2)cc1	-	-	-	-	72
CC(C)C(=O)N1CCN(c2ccccc2NC(=O)c2cc([N+](=O)[O-])ccc2N2CCOCC2)CC1	-	-	.	-	-
CCC(=O)Oc1ccc(C(=O)Nc2c[nH]c(=O)[nH]c2=O)cc1	-	-	-	-	-
CCN=c1scc(-c2ccccc2)n1/N=C/c1ccccn1	170	-	-	166	74
CCOc1ccc(C(C)NC(=O)Nc2ccccc2C(=O)OC)cc1 (stereo unspecified)	-	-	-	.	-
N#C/C(=C/c1ccc2c(c1)OCO2)C(=O)Nc1ccc(O)cc1	-	-	-	-	60
CCC(=O)Nc1cccc(-c2cn3ccsc3n2)c1	-	-	-	-	-
O=C(Cn1nnc(-c2ccccc2F)n1)Nc1ccc(S(=O)(=O)NC2CCCC2)cc1	-	-	-	-	-
COC(=O)c1ccc(COn2nnc3ccccc32)cc1	-	-	5.4	200	-
CCN(CC)c1ccc(/C=N/NC(=O)OC)c(O)c1	-	-	-	-	-
Cc1ccc(-c2nc3cc(C)ccc3o2)cc1	-	-	-	175	92
Cc1ccc(C(=O)OCC(=O)c2cc(C)n(CC3CCCO3)c2C)cc1 (stereo unspecified)	140	-	-	-	-
N/C(=N\OC(=O)c1ccc(=O)n(Cc2ccccc2)c1)c1ccccn1	-	-	-	-	-
COc1ccc(-c2coc3cc(OC)cc(O)c3c2=O)cc1	143	-	5.5	155	-
COc1ccccc1N1CCN(C(=O)c2ccc3[nH]c4c(c3c2)CC(C)CC4)CC1 (stereo unspecified)	-	-	-	-	-
O=C(N/N=C1\CCCc2ccccc21)c1ccc([N+](=O)[O-])cc1	-	-	-	-	61
Cc1nonc1C(=O)N/N=C/c1ccc(O)cc1O	-	-	-	-	-
SMILES	STAT1 act	FLuc stim CS	NF-kB neuron act	APP 5'UTR act	FLuc inhib CS
COc1ccc(C(=O)Nc2cccc(/C(C)=N/NC(=O)c3ccc([N+](=O)[O-])cc3)c2)cc1OC	-	-	-	-	-
Cc1cccc2c1-c1sc(C(=O)Nc3cccc([N+](=O)[O-])c3C)cc1CO2	-	-	-	-	-
O=C(Nc1cc(Sc2nc3ccccc3s2)cc([N+](=O)[O-])c1)c1cccc(F)c1F	-	-	-	-	-
Nc1c(-c2ccccc2)cnn1-c1ccc(C(=O)O)cc1	133	-	5.7	138	-
COc1ccc(Nc2nnc(SCC(=O)N3CCCC3)s2)cc1	-	-	-	-	-
N#Cc1ccccc1NC(=O)c1ccc2c(Cl)c3c(nc2c1)CCCC3	-	-	-	-	50
Cc1ccccc1N(CC(=O)Nc1ccc(S(=O)(=O)N2CCOCC2)cc1)S(C)(=O)=O	-	-	-	-	-
Oc1ccccc1N=Cc1ccc[nH]1	-	-	-	-	-
O=C1CC(c2ccc(F)cc2)Sc2nc(-c3ccccc3)c(-c3ccccc3)n21 (stereo unspecified)	-	-	-	-	-
COc1ccccc1NC(=O)COC(=O)C1CCN(/C=C/C(=O)C(F)(F)F)CC1	-	-	-	-	-
COc1cc(CNCCSc2nnnn2C)cc(Br)c1OCc1ccccc1	-	-	.	-	-
O=C(c1nc2nc(-c3cccs3)cc(C(F)(F)F)n2n1)N1CCN(Cc2ccccc2)CC1	-	-	-	-	-
CSc1nc(O)c(/C=C2\C=Nc3ccccc32)[nH]1	-	-	-	-	60
COc1ccccc1C(=O)Nc1nc(-c2ccc3c(c2)OCCO3)cs1	-	-	-	-	-

Screening data from PubChem.
